Results from different studies.
Converted amounts (≈) assume the structure as drawn.

CNc1ccnc(Nc2cccc(-c3cccnc3)c2)n1 gave an EC50 of over 20 µM (BJ; cell growth or viability, ATP luminescence; 72 h).
The inhibition of CC[C@H]1OC(=O)[C@H](C)[C@@H](O[C@H]2C[C@@](C)(OC)[C@@H](O)[C@H](C)O2)[C@H](C)[C@@H](O[C@@H]2O[C@H](C)C[C@H](N(C)C)[C@H]2O)[C@](C)(OC)C[C@@H](C)C(=O)[C@H](C)[C@@H](O)[C@]1(C)O is reported as 81.3% (Helicobacter pylori; microbial growth, broth dilution; 0.24 µg/mL).
c1cncc(-c2cccc(Nc3nccc(NC4CCOCC4)n3)c2)c1 has an EC50 of over 24 µM (BJ; cell growth or viability, ATP luminescence; 72 h).
O=C(O)c1ccc(O)cc1 gave an inhibition of 100% (Helicobacter pylori; microbial growth, broth dilution; 125 µg/mL).
The EC50 of COC(=O)c1cccc(Nc2nccc(NC3CCCCC3)n2)c1 is reported as over 17 µM (BJ; cell growth or viability, ATP luminescence; 72 h).
With CN(C)[C@@H]1C(O)=C(C(N)=O)C(=O)[C@@]2(O)C(O)=C3C(=O)c4c(O)cccc4[C@@](C)(O)[C@H]3C[C@@H]12 the MIC was 1 µg/mL (≈ 2.25 µM) (Salmonella enterica; microbial growth; 20 h, pH 5.5).
O=c1cc(-c2ccc(O)cc2)oc2cc(O)cc(O)c12 has an inhibition of 100% (Helicobacter pylori; microbial growth, broth dilution; 3.9 µg/mL).
Cc1cc(NS(=O)(=O)c2ccc(N)cc2)no1 has an MIC of 128 µg/mL (≈ 505 µM) (Salmonella enterica; microbial growth; ENTERITIDIS; 20 h, pH 5.5).
O=c1cc(-c2ccc(O)c(O)c2)oc2cc(O)cc(O)c12 gave an inhibition of 100% (Helicobacter pylori; microbial growth, broth dilution; 3.9 µg/mL).
For Cc1ccc(-c2nc3ccccc3s2)cc1NC(=O)c1cc([N+](=O)[O-])c(NC2CCN(C)CC2)cc1Cl, the EC50 was over 9.2 µM (BJ; cell growth or viability, ATP luminescence).
With CCN1CCN(c2cc3c(cc2F)c(=O)c(C(=O)O)cn3C2CC2)CC1 the MIC was 0.0313 µg/mL (≈ 0.0871 µM) (Salmonella enterica; microbial growth; F98, TYPHIMURIUM; 20 h, pH 7).
c1ccc(-c2cccc(Nc3nccc(NC4CCCCC4)n3)c2)cc1 has an EC50 of over 5 µM (BJ; cell growth or viability, ATP luminescence; 72 h).
With CO/N=C(\C(=O)N[C@@H]1C(=O)N2C(C(=O)O)=C(CSc3nc(=O)c(=O)[nH]n3C)CS[C@H]12)c1csc(N)n1 the MIC was 0.125 µg/mL (≈ 0.225 µM) (Salmonella enterica; microbial growth; F98, TYPHIMURIUM; 20 h, pH 7).
CN(C)C/C=C/C(=O)Nc1cc2c(Nc3ccc(F)c(Cl)c3)ncnc2cc1O[C@H]1CCOC1 has a viability of 92.7% (KB-C2; cell growth or viability, ATP luminescence; 6 µM, 12 days, 3D culture).
